Our source for the inhibition and IC50 values is ChEMBL document CHEMBL3734694, “Design, synthesis, and anticancer evaluation of long-chain alkoxylated mono-carbonyl analogues of curcumin” (Eur J Med Chem, 2015).

Molecules are shown by their SMILES. pIC50: −log10 of the molar value. Bounds are passed on as bounds.

The nature of assay [1]: Cytotoxicity against human SW620 cells assessed as inhibition of cell proliferation at 10 uM incubated for 72 hrs by MTS assay. The class given is functional. The note with it: SW-620, 72 h. In outline:
(§1)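 Single-concentration MTS screen at 10 μM. Cells in RPMI-1640 with 10% FBS, seeded at 4000 cells/well in triplicate, attached overnight, then exposed for 72 h at 37°C, 5% CO2. MTS for 4 h; absorbance 490 nm. Reported as % inhibition.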

Assay [2] can be described thus: Cytotoxicity against human MGC803 cells assessed as inhibition of cell proliferation at 10 uM incubated for 72 hrs by MTS assay. To be noted: MGC-803, 72 h. The class given is functional. In outline:
as §1

The nature of assay [3]: Cytotoxicity against human SGC7901 cells assessed as inhibition of cell proliferation at 10 uM incubated for 72 hrs by MTS assay. The format is functional. To be noted: SGC-7901, 72 h. In outline: as §1
Assay [4] can be described thus: Cytotoxicity against human MGC803 cells assessed as inhibition of cell proliferation incubated for 72 hrs by MTS assay. To be noted: MGC-803, 72 h. The class given is functional, cell-based. The essentials: (§2)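 Cells in RPMI-1640 with 10% heat-inactivated FBS at 37°C, 5% CO2. Seeded at 4000 cells/well in triplicate and attached overnight. Exposed to various concentrations for 72 h. MTS added for a further 4 h; absorbance at 490 nm. IC50 = concentration for 50% growth inhibition, as mean ± SEM of three independent tests.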

For assay [5], the system named is CT26. Description: Cytotoxicity against mouse CT26 cells at 10 uM assessed as inhibition of cell proliferation incubated for 72 hrs by MTS assay. The class given is functional. The note with it: CT26, 72 h. The essentials:
as §1

Assay [6] concerns CT26. Description: Cytotoxicity against mouse CT26 cells assessed as inhibition of cell proliferation incubated for 72 hrs by MTS assay. The format is functional, cell-based. The note with it: CT26, 72 h. The essentials:
as §2

Assay [7] is described as follows: Cytotoxicity against human GES-1 cells assessed as inhibition of cell proliferation incubated for 72 hrs by MTS assay. The format is functional, cell-based. The note with it: GES1, 72 h. In outline:
as §2

The nature of assay [8]: Cytotoxicity against human SGC7901 cells assessed as inhibition of cell proliferation incubated for 72 hrs by MTS assay. The format is functional, cell-based. The note with it: SGC-7901, 72 h. In outline: as §2
Assay [9] is described as follows: Cytotoxicity against human SW620 cells assessed as inhibition of cell proliferation incubated for 72 hrs by MTS assay. The note with it: SW-620, 72 h. The format is functional, cell-based. In outline: as §2

`COc1ccccc1/C=C/C(=O)/C=C/c1ccc(OCCBr)c(OC)c1`: the inhibition at 10 µM came out at 83.7% in assay [1], 76.2% in [2], 78.7% in assay [3] and 70.5% in the assay with CT26 [5]. Further, the negative logarithm of the IC50 (pIC50) in [4] was 5.26; with CT26 [6], 5.35; in assay [7], 5.39; in [8] it was 5.34; in [9], 5.35.
Take `COc1cc(/C=C2\CC/C(=C\c3ccc(OCCBr)c(OC)c3)C2=O)ccc1OCCBr`: the inhibition at 10 µM was found to be 38.5% in assay [1], 8.38% in assay [2], 20.4% in [3] and 58.6% in the assay on CT26 [5].
In the same order, the values of `COc1cc(/C=C2\CC/C(=C\c3ccccc3C(F)(F)F)C2=O)ccc1OCCCN1CCOCC1` are 34.9%, 4.98%, 29.7% and 4.71%.
As to `COc1cc(/C=C/C(=O)/C=C/c2ccc(C(C)(C)C)cc2)ccc1OCCCN1CCOCC1`, the inhibition at 10 µM in assay [1] was 84.8%; in [2] it was 84.2%; in [3] it was 76.2%; with CT26 [5], 90.7%. For the same compound, the pIC50 is 5.61 in assay [4]; 5.49 in the assay on CT26 [6]; 5.52 in assay [7]; 5.56 in [8]; 5.79 in [9].
Turning to `COc1ccccc1/C=C1\CCC/C(=C\c2ccc(OCCCN3CCOCC3)c(OC)c2)C1=O`, the inhibition at 10 µM in assay [1] is 22.9%; in assay [2] it was 2.3%; in assay [3], -0.33%; in the assay with CT26 [5], 31.6%.
Regarding `COc1cc(/C=C/C(=O)/C=C/c2ccccc2C(F)(F)F)ccc1OCCCN1CCOCC1`, the inhibition at 10 µM was -3.21% in assay [1], -2.85% in assay [2], 3.22% in assay [3] and -24% with CT26 [5].
In the case of `COc1cc(/C=C2\CC/C(=C\c3ccc(OCCCBr)c(OC)c3)C2=O)ccc1OCCCBr`, the inhibition at 10 µM turned out to be 27.4% in assay [1], 5.56% in assay [2], 6.48% in [3] and 71% in the assay with CT26 [5].
As to `COc1cc(/C=C2\CCC/C(=C\c3ccc(OCCCBr)c(OC)c3)C2=O)ccc1OCCCBr`, the inhibition at 10 µM was 61.2% in assay [1], -8.68% in [2], 18.9% in assay [3] and 49.8% with CT26 [5].
Regarding `COc1cc(/C=C2\CCC/C(=C\c3cccc(OC)c3OC)C2=O)ccc1OCCCN1CCOCC1`, the inhibition at 10 µM in [1] was 22.5%; in assay [2], -9.26%; in assay [3], -6.53%; with CT26 [5], 57.2%.
In the same order, the values of `COc1cc(/C=C2\CC/C(=C\c3ccc(OCCCn4ccnc4)c(OC)c3)C2=O)ccc1OCCCBr` are 65.7%, 7.1%, 14% and 87.1%.
Consider `COc1cc(OC)c(/C=C/C(=O)/C=C/c2ccc(OCCCN3CCOCC3)c(OC)c2)c(OC)c1`, for which the inhibition at 10 µM in assay [1] came to 33.9%; in assay [2], 5.96%; in assay [3] it was 9.22%; in the assay on CT26 [5] it was 65.8%.
`COc1ccc(/C=C/C(=O)/C=C/c2ccc(OCCCN3CCOCC3)c(OC)c2)c(F)c1`: the inhibition at 10 µM was found to be 79.3% in [1], 3.64% in assay [2], 51.6% in assay [3] and 67.6% in the assay with CT26 [5].
For `COc1cc(/C=C2\CC/C(=C\c3ccc(OCCCN4CCOCC4)c(OC)c3)C2=O)ccc1OCCCN1CCOCC1`, the inhibition at 10 µM in [1] stood at 86%; in assay [2] it was 83.9%; in [3], 86.1%; with CT26 [5], 92.5%. Besides, the pIC50 was 5.64 in assay [4]; 6.41 in the assay with CT26 [6]; < 4.52 in assay [7]; 6.00 in [8]; 5.83 in assay [9].
For the compound `COc1ccccc1/C=C/C(=O)/C=C/c1ccc(OCCCBr)c(OC)c1`, the inhibition at 10 µM in assay [1] came out at 81.5%; in [2], 80.1%; in [3], 74.8%; in the assay on CT26 [5], 77.2%. Besides, the pIC50 in assay [4] was 5.17; in the assay on CT26 [6], 5.19; in assay [7] it was 5.39; in assay [8], 5.55; in [9], 5.45.
Turning to `COc1cc(/C=C/C(=O)/C=C/c2c(C)cc(C)cc2C)ccc1OCCCN1CCOCC1`, the inhibition at 10 µM in assay [1] was 83.6%; in [2], 80.7%; in assay [3], 78.1%; in the assay with CT26 [5] it was 89.6%. For the same compound, the pIC50 in [4] was 5.07; with CT26 [6], 5.15; in [7], 5.09; in [8], 5.12; in [9], 5.47.
As to `CCN(CC)CCCOc1ccc(/C=C2\CCC/C(=C\c3ccc(OCCCBr)c(OC)c3)C2=O)cc1OC`, the inhibition at 10 µM stood at 85.3% in assay [1], 87% in assay [2], 86.4% in assay [3] and 92.3% in the assay on CT26 [5]. In addition, the pIC50 is 4.81 in assay [4]; 4.89 with CT26 [6]; 4.85 in assay [7]; 4.92 in [8]; 5.33 in assay [9].
For `COc1ccc(/C=C/C(=O)/C=C/c2ccc(OCCCN3CCOCC3)c(OC)c2)cc1OC`, the inhibition at 10 µM was 84.8% in assay [1], 53.8% in assay [2], 66.1% in assay [3] and 79.7% in the assay with CT26 [5]. Moreover, the negative logarithm of the IC50 (pIC50) in assay [4] is 5.15; in the assay on CT26 [6], 5.50; in assay [7], 5.11; in [8] it was 5.22; in [9], 5.55.
Consider `O=C1/C(=C/c2ccc(OCCBr)cc2)CC/C1=C\c1ccc(OCCBr)cc1`, for which the inhibition at 10 µM in assay [1] is 78.5%; in assay [2] it was 52%; in assay [3], 76%; in the assay on CT26 [5] it was 88.1%.
Turning to `CCCN(CCC)CCCOc1ccc(/C=C2\CCC/C(=C\c3ccc(OCCCN(CCC)CCC)c(OC)c3)C2=O)cc1OC`, the inhibition at 10 µM in assay [1] is 10.3%; in assay [2], -18.4%; in assay [3], 2.83%; with CT26 [5], 8.04%.
In the case of `COc1cc(/C=C2\CC/C(=C\c3ccc(OCCCN4CCCCC4)c(OC)c3)C2=O)ccc1OCCCBr`, the inhibition at 10 µM in assay [1] was 84.5%; in assay [2], 91.4%; in assay [3] it was 89%; in the assay with CT26 [5] it was 90.2%. Also, the negative logarithm of the IC50 (pIC50) is 5.14 in assay [4]; 5.41 in the assay on CT26 [6]; 5.15 in assay [7]; 5.29 in assay [8]; 5.35 in assay [9].
As for `O=C1/C(=C/c2ccc(OCCBr)cc2)CCC/C1=C\c1ccc(OCCBr)cc1`, the inhibition at 10 µM in [1] was determined as 0.12%; in assay [2], 0.05%; in assay [3], 10.8%; in the assay with CT26 [5], 58.3%.
In the case of `COc1cc(/C=C2\CCC/C(=C\c3ccc(OCCCN4CCCCC4)c(OC)c3)C2=O)ccc1OCCCN1CCCCC1`, the inhibition at 10 µM came out at 86.9% in assay [1], 76.9% in assay [2], 82.8% in [3] and 93.2% in the assay with CT26 [5]. Further, the pIC50 is 5.53 in assay [4]; 5.62 with CT26 [6]; 5.20 in [7]; 5.63 in assay [8]; 5.60 in assay [9].
Consider `COc1cc(/C=C/C(=O)/C=C/c2ccccc2Cl)ccc1OCCCN1CCOCC1`, for which the inhibition at 10 µM was 81.6% in [1], 38.5% in assay [2], 75.3% in assay [3] and 87.2% in the assay with CT26 [5].
With `COc1cc(/C=C/C(=O)/C=C/c2ccc(OCCCN3CCOCC3)c(OC)c2)ccc1OCCCN1CCOCC1`, the inhibition at 10 µM in [1] is 84%; in assay [2], 44.5%; in assay [3], 67.5%; with CT26 [5], 89.7%.
For the compound `COc1cc(/C=C2\CCC/C(=C\c3ccc(OCCCN4CCCCC4)c(OC)c3)C2=O)ccc1OCCCBr`, the inhibition at 10 µM in [1] was found to be 50%; in assay [2], 26.9%; in assay [3] it was 24.4%; in the assay with CT26 [5] it was 61.2%.
`COc1cc(/C=C/C(=O)CC(=O)/C=C/c2ccc(O)c(OC)c2)ccc1O` [CURCUMIN]: the pIC50 in assay [4] was 4.50; in the assay with CT26 [6], 5.11; in assay [7] it was 4.55; in assay [8], 4.61; in [9] it was 4.90.
Consider `COc1cc(/C=C2\CCC/C(=C\c3ccc(OCCCN4CCN(C)CC4)c(OC)c3)C2=O)ccc1OCCCBr`, for which the inhibition at 10 µM in assay [1] was 48.1%; in assay [2] it was -7.15%; in [3], 15.7%; in the assay with CT26 [5], 37.3%.
